In ChEMBL document CHEMBL3774311, “Synthesis and in vitro antitumour activity of tiazofurin analogues with nitrogen functionalities at the C-2' position” (Eur J Med Chem, 2016):
Each block holds one compound with its values, some of them ahead of it.

How the values were obtained:
K562 [1] = assay: Induction of cell cycle arrest in human K562 cells assessed as accumulation at S phase after 24 hrs by propidium iodide staining-based flow cytometry (reference value: 48.38%); assay type: functional
In short: (§1)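 Exponentially growing K562 cells treated 24 or 72 h; cells stained with propidium iodide and cell-cycle distribution (sub-G1, G0/G1, S, G2/M, %) measured by flow cytometry; untreated cells as control.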

K562 [2] = assay: Induction of apoptosis in human K562 cells assessed as necrotic cells after 24 hrs by annexin V-FITC/propidium iodide staining based flow cytometry (reference value: 1.50%); assay type: functional
In short: (§2)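 K562 cells treated 24 or 72 h, double-stained with Annexin V-FITC/PI and analysed by flow cytometry to give percentages of live, apoptotic and necrotic cells; apoptotic and necrotic responses expressed as specific apoptosis or specific necrosis (%).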

K562 [3] = assay: Induction of specific apoptosis in human K562 cells after 24 hrs by annexin V-FITC/propidium iodide staining based flow cytometry; assay type: functional; parameters: concentration or dose not given beside the values; in short: as §2
K562 [4] = assay: Induction of cell cycle arrest in human K562 cells assessed as accumulation at S phase after 72 hrs by propidium iodide staining-based flow cytometry (reference value: 35.73%); assay type: functional; in short: as §1
K562 [5] = assay: Induction of apoptosis in human K562 cells assessed as necrotic cells after 72 hrs by annexin V-FITC/propidium iodide staining based flow cytometry (reference value: 7.23%); assay type: functional; in short: as §2
K562 [6] = assay: Induction of apoptosis in human K562 cells assessed as Bax protein level after 72 hrs by Western blotting method (reference value: 32.81%); assay type: functional
K562 [7] = assay: Induction of apoptosis in human K562 cells assessed as cleaved PARP level after 24 hrs by Western blotting method (reference value: 36.17%); assay type: functional
K562 [8] = assay: Antiproliferative activity against human K562 cells after 72 hrs by MTT assay; assay type: functional, cell-based; settings: Homo sapiens, K562, 72 h
In short: (§3)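 Human tumour lines and MRC-5 foetal lung fibroblasts (normal-cell comparator) exposed to compounds for 72 h; viability read by standard MTT assay. IC50 taken as concentration inhibiting growth by 50% versus untreated control; means of three independent experiments, coefficients of variation under 10%.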

MRC5 = assay: Cytotoxicity against human MRC5 cells after 72 hrs by MTT assay; assay type: cell-based; settings: MRC5, 72 h; in short: as §3
K562 [9] = assay: Induction of apoptosis in human K562 cells assessed as cleaved PARP level after 72 hrs by Western blotting method (reference value: 18.36%); assay type: functional
HT-29 = assay: Antiproliferative activity against human HT-29 cells after 72 hrs by MTT assay; assay type: functional, cell-based; settings: HT-29, 72 h; in short: as §3
K562 [10] = assay: Induction of apoptosis in human K562 cells assessed as late apoptotic cells after 24 hrs by annexin V-FITC/propidium iodide staining based flow cytometry (reference value: 4.58%); assay type: functional; in short: as §2
MCF7 = assay: Antiproliferative activity against human MCF7 cells after 72 hrs by MTT assay; assay type: functional, cell-based; settings: MCF7, 72 h; in short: as §3
K562 [11] = assay: Induction of apoptosis in human K562 cells assessed as caspase 3 level after 24 hrs by Western blotting method (reference value: 42.77%); assay type: functional
K562 [12] = assay: Induction of apoptosis in human K562 cells assessed as early apoptotic cells after 72 hrs by annexin V-FITC/propidium iodide staining based flow cytometry (reference value: 3.22%); assay type: functional; in short: as §2
K562 [13] = assay: Induction of cell cycle arrest in human K562 cells assessed as accumulation at Sub-G1 phase after 72 hrs by propidium iodide staining-based flow cytometry (reference value: 3.04%); assay type: functional; in short: as §1
K562 [14] = assay: Induction of apoptosis in human K562 cells assessed as Bcl2 protein level after 24 hrs by Western blotting method (reference value: 22.81%); assay type: functional
K562 [15] = assay: Induction of apoptosis in human K562 cells assessed as living cells after 72 hrs by annexin V-FITC/propidium iodide staining based flow cytometry (reference value: 84.31%); assay type: functional; in short: as §2
HeLa = assay: Antiproliferative activity against human HeLa cells after 72 hrs by MTT assay; assay type: functional, cell-based; settings: Homo sapiens, HeLa, 72 h; in short: as §3
K562 [16] = assay: Induction of apoptosis in human K562 cells assessed as living cells after 24 hrs by annexin V-FITC/propidium iodide staining based flow cytometry (reference value: 85.85%); assay type: functional; in short: as §2
Raji = assay: Antiproliferative activity against human Raji cells after 72 hrs by MTT assay; assay type: functional, cell-based; settings: Homo sapiens, Raji, 72 h; in short: as §3
K562 [17] = assay: Induction of cell cycle arrest in human K562 cells assessed as accumulation at G2/M phase after 72 hrs by propidium iodide staining-based flow cytometry (reference value: 15.31%); assay type: functional; in short: as §1
K562 [18] = assay: Induction of apoptosis in human K562 cells assessed as caspase 3 level after 72 hrs by Western blotting method (reference value: 17.05%); assay type: functional
K562 [19] = assay: Induction of specific apoptosis in human K562 cells after 72 hrs by annexin V-FITC/propidium iodide staining based flow cytometry; assay type: functional; parameters: concentration or dose not given beside the values; in short: as §2
K562 [20] = assay: Induction of specific necrosis in human K562 cells after 24 hrs by annexin V-FITC/propidium iodide staining based flow cytometry; assay type: functional; parameters: concentration or dose not given beside the values; in short: as §2
K562 [21] = assay: Induction of apoptosis in human K562 cells assessed as Bax protein level after 24 hrs by Western blotting method (reference value: 16.13%); assay type: functional
K562 [22] = assay: Induction of apoptosis in human K562 cells assessed as late apoptotic cells after 72 hrs by annexin V-FITC/propidium iodide staining based flow cytometry (reference value: 5.24%); assay type: functional; in short: as §2
K562 [23] = assay: Induction of apoptosis in human K562 cells assessed as early apoptotic cells after 24 hrs by annexin V-FITC/propidium iodide staining based flow cytometry (reference value: 8.09%); assay type: functional; in short: as §2
[24] = Antiproliferative activity against human HL60 cells after 72 hrs by MTT assay; assay type: functional, cell-based, HL-60; settings: Homo sapiens, HL-60, 72 h; in short: as §3
K562 [25] = assay: Induction of cell cycle arrest in human K562 cells assessed as accumulation at G0/G1 phase after 24 hrs by propidium iodide staining-based flow cytometry (reference value: 36.28%); assay type: functional; in short: as §1
K562 [26] = assay: Induction of specific necrosis in human K562 cells after 72 hrs by annexin V-FITC/propidium iodide staining based flow cytometry; assay type: functional; parameters: concentration or dose not given beside the values; in short: as §2
K562 [27] = assay: Induction of apoptosis in human K562 cells assessed as Bcl2 protein level after 72 hrs by Western blotting method (reference value: 7.90%); assay type: functional
K562 [28] = assay: Induction of cell cycle arrest in human K562 cells assessed as accumulation at Sub-G1 phase after 24 hrs by propidium iodide staining-based flow cytometry (reference value: 1.05%); assay type: functional; in short: as §1
K562 [29] = assay: Induction of cell cycle arrest in human K562 cells assessed as accumulation at G2/M phase after 24 hrs by propidium iodide staining-based flow cytometry (reference value: 14.29%); assay type: functional; in short: as §1
Jurkat = assay: Antiproliferative activity against human Jurkat cells after 72 hrs by MTT assay; assay type: functional, cell-based; in short: as §3
K562 [30] = assay: Induction of cell cycle arrest in human K562 cells assessed as accumulation at G0/G1 phase after 72 hrs by propidium iodide staining-based flow cytometry (reference value: 45.92%); assay type: functional; in short: as §1

IC50 (K562 [8]): > 100 µM
IC50 (HT-29): > 100 µM
IC50 (MCF7): 3.92 µM
IC50 (HeLa): > 100 µM
IC50 (Raji): 14.7 µM
IC50 (Jurkat): > 100 µM
SMILES: CC(=O)N[C@@H]1[C@H](O)[C@@H](CO)O[C@H]1c1nc(C(N)=O)cs1
Activity (K562 [1]): 45.03%
Activity (K562 [2]): 7.39%
Activity (K562 [3]): 12.6%
Activity (K562 [4]): 31.42%
Activity (K562 [5]): 25.03%
Activity (K562 [6]): 98.81%
Activity (K562 [7]): 95.59%
IC50 (MRC5): 5.26 µM
Activity (K562 [9]): 33.66%
Activity (K562 [10]): 12.48%
Activity (K562 [11]): 90.45%
Activity (K562 [12]): 5.93%
Activity (K562 [13]): 11.17%
Activity (K562 [14]): 63.4%
Activity (K562 [15]): 7.05%
Activity (K562 [16]): 75.11%
Activity (K562 [17]): 9.32%
Activity (K562 [18]): 93.75%
Activity (K562 [19]): 43.6%
Activity (K562 [20]): 5.88%
Activity (K562 [21]): 18.43%
Activity (K562 [22]): 62.01%
Activity (K562 [23]): 5.03%
IC50 [24]: > 100 µM
Activity (K562 [25]): 43.07%
Activity (K562 [26]): 24.55%
Activity (K562 [27]): 37.09%
Activity (K562 [28]): 3.71%
Activity (K562 [29]): 8.21%
Activity (K562 [30]): 48.09%

IC50 (K562 [8]): > 100 µM
IC50 (HT-29): > 100 µM
IC50 (MCF7): 9.54 µM
IC50 (HeLa): > 100 µM
IC50 (Raji): 6.29 µM
IC50 (Jurkat): 23.6 µM
SMILES: COc1cccc(C(=O)N[C@@H]2[C@H](O)[C@@H](CO)O[C@H]2c2nc(C(N)=O)cs2)c1
Activity (K562 [1]): 46.71%
Activity (K562 [2]): 5.19%
Activity (K562 [3]): 11.88%
Activity (K562 [4]): 34%
Activity (K562 [5]): 10.82%
Activity (K562 [6]): 89.53%
Activity (K562 [7]): 111.75%
IC50 (MRC5): > 100 µM
Activity (K562 [9]): 37.39%
Activity (K562 [10]): 8.67%
Activity (K562 [11]): 104.69%
Activity (K562 [12]): 16.45%
Activity (K562 [13]): 10.84%
Activity (K562 [14]): 47.76%
Activity (K562 [15]): 2.76%
Activity (K562 [16]): 77.99%
Activity (K562 [17]): 12.04%
Activity (K562 [18]): 82.68%
Activity (K562 [19]): 37.07%
Activity (K562 [20]): 3.68%
Activity (K562 [21]): 4.66%
Activity (K562 [22]): 69.98%
Activity (K562 [23]): 8.16%
IC50 [24]: 2.69 µM
Activity (K562 [25]): 39.45%
Activity (K562 [26]): 10.33%
Activity (K562 [27]): 26.7%
Activity (K562 [28]): 4.44%
Activity (K562 [29]): 9.41%
Activity (K562 [30]): 43.13%

IC50 (K562 [8]): 1.89 µM
IC50 (MCF7): 1.78 µM
SMILES: NC(=O)c1csc([C@@H]2O[C@H](CO)[C@@H](O)[C@H]2O)n1 [TIAZOFURIN]
Activity (K562 [1]): 53.16%
Activity (K562 [2]): 5.27%
Activity (K562 [3]): -0.34%
Activity (K562 [4]): 33.62%
Activity (K562 [5]): 13.76%
Activity (K562 [6]): 111.01%
Activity (K562 [7]): 57.93%
Activity (K562 [9]): 44.51%
Activity (K562 [10]): 11.58%
Activity (K562 [11]): 47.68%
Activity (K562 [12]): 29.42%
Activity (K562 [13]): 24.99%
Activity (K562 [14]): 16.16%
Activity (K562 [15]): 41.24%
Activity (K562 [16]): 79.36%
Activity (K562 [17]): 5.74%
Activity (K562 [18]): 15.38%
Activity (K562 [19]): 13.71%
Activity (K562 [20]): 3.76%
Activity (K562 [21]): 37.25%
Activity (K562 [22]): 15.58%
Activity (K562 [23]): 3.79%
IC50 [24]: 0.19 µM
Activity (K562 [25]): 37.08%
Activity (K562 [26]): 10.71%
Activity (K562 [27]): 27.2%
Activity (K562 [28]): 2.22%
Activity (K562 [29]): 7.55%
Activity (K562 [30]): 35.66%
